32 molecules from ChEMBL document CHEMBL3817746, “6-Oxooxazolidine-quinazolines as noncovalent inhibitors with the potential to target mutant forms of EGFR” (Bioorg Med Chem, 2016) can be followed below.

In series [1] the test system is A-431. The series can be described thus: Antiproliferative activity against human A431 cells overexpressing wild-type EGFR after 72 hrs by MTT assay. Type of series: functional, cell-based. The settings on record: A-431, 72 h. Background: Tetrazolium dyes change colour on reduction, which living cells bring about.
The subject of series [2] is NCI-H1975. The series can be described thus: Antiproliferative activity against human NCI-H1975 cells expressing L858R/T790M mutant EGFR after 72 hrs by MTT assay. The note with it: NCI-H1975, 72 h. The format is functional, cell-based.
Series [3] relates to HepG2. In words: Cytotoxicity against human HepG2 cells assessed as cell growth inhibition after 72 hrs by MTT assay. The settings on record: HepG2, 72 h. Type of series: ADME, cell-based.
For series [4], the target named is Epidermal growth factor receptor (Homo sapiens, UniProt P00533, T790M). The series can be described thus: Inhibition of EGFR T790M mutant (unknown origin) preincubated for 5 mins followed by ATP addition for 30 mins by HTRF assay. The format is protein assay.
In series [5] the target is T1, Epidermal growth factor receptor (Homo sapiens, UniProt P00533). The series can be described thus: Inhibition of wild type human EGFR preincubated for 5 mins followed by ATP addition for 30 mins by HTRF assay. (TR-FRET usually uses a lanthanide donor and a delayed reading to cut background.)
Series [6] deals with A549. In words: Cytotoxicity against human A549 cells assessed as cell growth inhibition after 72 hrs by MTT assay. Type of series: ADME, cell-based. The settings on record: A549, 72 h.
For series [7], the target named is Epidermal growth factor receptor (Homo sapiens, UniProt P00533, L858R). In words: Inhibition of recombinant human EGFR L858R mutant expressed in baculovirus infected insect cells preincubated for 5 mins followed by ATP addition for 30 mins by HTRF assay. In short, it runs like this: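 Purchased EGFR L858R kinase and substrate were preincubated with compound for 5 min in enzymatic buffer. ATP was then added to start the reaction, which ran 30 min at room temperature. It was stopped with EDTA-containing detection reagents, and HTRF detection ran for 1 h. IC50 was fitted from the dose-response data as the mean of three independent experiments.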

The target in series [8] is T1, Epidermal growth factor receptor. In words: Inhibition of EGF-induced EGFR phosphorylation in human A431 cells at 1 uM preincubated for 1 hr followed by compound washout for 5 hrs and subsequent EGF addition for 15 mins by Western blot analysis. The settings on record: A-431. The format is cell-based. In short, it runs like this:
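A431 cells (5 x 10^5/well) were seeded overnight and treated with 1 µM compound for 1 h at 37 °C. Cells were washed 10 times with fresh medium over 5 h, then stimulated with EGF (20 ng/ml) for 15 min. Lysates were made in RIPA-type buffer with protease inhibitors, and equal protein was immunoblotted for EGFR, p-EGFR and β-actin, with ECL detection.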
On the technique in general: In western blotting, separated proteins are transferred to a membrane and probed.

The nature of series [9]: Chemical stability of the compound assessed as compound remaining at 1 uM at pH 10 after 24 hrs by HPLC-HRMS method. The format is physicochemical. The settings on record: buffer, read-out: Stability. In short, it runs like this: (§1)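 Buffers were 0.2 M PBS at pH 7.4, 9.0 or 10.0, held at 37 °C. Compound stock was made in CH3CN, then diluted into pre-warmed buffer. Aliquots taken at regular time points were injected directly into LC-TOF MS, and percentage of parent compound remaining was read out.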

For series [10], the target named is T1, Epidermal growth factor receptor. In words: Inhibition of EGF-induced EGFR phosphorylation in human A431 cells at 1 uM preincubated for 1 hr followed by EGF addition for 15 mins by Western blot analysis. The format is cell-based. The settings on record: A-431. In short, it runs like this:
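A431 cells (5 x 10^5/well) were seeded overnight. They were exposed to 1 µM compound for 1 h at 37 °C, then immediately given EGF (20 ng/ml) for 15 min. Whole-cell lysates were made in Tris/NaCl/EDTA/SDS/deoxycholate/NP-40 buffer with aprotinin and PMSF, then cleared at 4 °C. Equal protein was run on SDS-PAGE and blotted for EGFR, p-EGFR and β-actin, with ECL detection.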

Series [11] can be described thus: Chemical stability of the compound assessed as compound remaining at 1 uM at pH 7.4 after 24 hrs by HPLC-HRMS method. Type of series: physicochemical. The settings on record: buffer, read-out: Stability. In short, it runs like this:
as §1

Series [12] is described as follows: Chemical stability of the compound assessed as compound remaining at 1 uM at pH 9 after 24 hrs by HPLC-HRMS method. The format is physicochemical. The note with it: buffer, read-out: Stability. In short, it runs like this: as §1

Active and inactive are the calls of the source. The rule behind the calls is not given here. Bounds are passed on as bounds.

Usually IC50 stands for the concentration at which inhibition is half-maximal.

T1 sequence (P00533 whole entry): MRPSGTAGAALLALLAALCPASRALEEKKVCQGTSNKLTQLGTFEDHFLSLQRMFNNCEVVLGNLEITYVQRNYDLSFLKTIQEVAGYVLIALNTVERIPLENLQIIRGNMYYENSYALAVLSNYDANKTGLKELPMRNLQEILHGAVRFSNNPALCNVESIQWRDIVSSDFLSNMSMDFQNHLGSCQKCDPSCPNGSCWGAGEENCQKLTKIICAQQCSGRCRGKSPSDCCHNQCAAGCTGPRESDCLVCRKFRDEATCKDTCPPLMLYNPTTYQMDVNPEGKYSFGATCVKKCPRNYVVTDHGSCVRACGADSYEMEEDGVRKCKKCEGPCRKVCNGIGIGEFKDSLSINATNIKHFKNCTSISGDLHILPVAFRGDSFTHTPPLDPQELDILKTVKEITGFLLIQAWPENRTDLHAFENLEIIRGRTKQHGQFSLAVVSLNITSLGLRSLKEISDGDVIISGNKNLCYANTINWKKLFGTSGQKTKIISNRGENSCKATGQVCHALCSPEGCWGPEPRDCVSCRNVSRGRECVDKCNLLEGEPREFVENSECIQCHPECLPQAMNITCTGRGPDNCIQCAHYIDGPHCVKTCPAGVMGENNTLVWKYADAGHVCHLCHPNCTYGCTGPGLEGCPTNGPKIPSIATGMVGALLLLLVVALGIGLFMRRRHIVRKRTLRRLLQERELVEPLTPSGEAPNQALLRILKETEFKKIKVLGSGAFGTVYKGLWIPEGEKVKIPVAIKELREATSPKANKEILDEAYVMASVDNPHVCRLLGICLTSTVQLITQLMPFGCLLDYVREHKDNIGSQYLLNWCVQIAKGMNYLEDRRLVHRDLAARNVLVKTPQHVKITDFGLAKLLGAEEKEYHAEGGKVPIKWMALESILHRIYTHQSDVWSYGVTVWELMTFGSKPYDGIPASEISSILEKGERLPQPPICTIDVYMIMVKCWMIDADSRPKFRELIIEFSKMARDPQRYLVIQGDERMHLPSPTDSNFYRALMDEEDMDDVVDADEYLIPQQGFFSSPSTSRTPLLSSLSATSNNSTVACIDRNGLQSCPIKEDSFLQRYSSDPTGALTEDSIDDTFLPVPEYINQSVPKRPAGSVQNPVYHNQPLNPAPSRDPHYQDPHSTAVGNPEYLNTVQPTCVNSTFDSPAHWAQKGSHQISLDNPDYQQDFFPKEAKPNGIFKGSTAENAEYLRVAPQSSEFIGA
Chain of Epidermal growth factor receptor (Homo sapiens, UniProt P00533, L858R) (P00533 25-1210 L858R limits assumed): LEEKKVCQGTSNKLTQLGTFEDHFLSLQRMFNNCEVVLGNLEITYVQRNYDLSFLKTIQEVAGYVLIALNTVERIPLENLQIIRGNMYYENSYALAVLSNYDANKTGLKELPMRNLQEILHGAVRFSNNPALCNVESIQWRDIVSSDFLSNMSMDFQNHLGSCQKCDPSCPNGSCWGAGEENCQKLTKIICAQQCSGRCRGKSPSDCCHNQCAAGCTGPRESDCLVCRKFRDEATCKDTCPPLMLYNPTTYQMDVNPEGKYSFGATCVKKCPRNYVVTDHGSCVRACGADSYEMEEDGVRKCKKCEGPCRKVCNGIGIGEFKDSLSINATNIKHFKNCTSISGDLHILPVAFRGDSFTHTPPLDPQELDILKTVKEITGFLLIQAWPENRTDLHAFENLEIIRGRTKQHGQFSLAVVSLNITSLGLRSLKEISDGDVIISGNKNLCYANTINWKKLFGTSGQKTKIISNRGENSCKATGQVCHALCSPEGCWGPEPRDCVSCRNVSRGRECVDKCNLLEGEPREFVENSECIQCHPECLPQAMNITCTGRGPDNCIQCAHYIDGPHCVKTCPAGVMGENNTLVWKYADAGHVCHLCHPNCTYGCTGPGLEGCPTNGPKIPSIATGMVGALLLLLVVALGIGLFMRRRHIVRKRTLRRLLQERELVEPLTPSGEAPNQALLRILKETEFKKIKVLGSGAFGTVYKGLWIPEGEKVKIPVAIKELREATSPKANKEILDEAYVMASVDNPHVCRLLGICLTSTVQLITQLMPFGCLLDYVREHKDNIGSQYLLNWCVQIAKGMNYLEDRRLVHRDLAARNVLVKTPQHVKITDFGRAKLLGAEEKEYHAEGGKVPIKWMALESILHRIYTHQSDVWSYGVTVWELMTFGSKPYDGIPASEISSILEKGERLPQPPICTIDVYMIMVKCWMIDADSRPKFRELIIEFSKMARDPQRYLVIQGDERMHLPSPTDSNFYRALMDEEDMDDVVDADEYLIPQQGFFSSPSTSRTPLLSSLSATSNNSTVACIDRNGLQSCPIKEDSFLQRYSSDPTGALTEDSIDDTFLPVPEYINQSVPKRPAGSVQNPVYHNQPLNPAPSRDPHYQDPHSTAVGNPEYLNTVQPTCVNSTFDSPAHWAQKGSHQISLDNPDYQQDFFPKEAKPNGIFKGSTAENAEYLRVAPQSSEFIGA
Chain of Epidermal growth factor receptor (Homo sapiens, UniProt P00533, T790M) (P00533 25-1210 T790M limits assumed): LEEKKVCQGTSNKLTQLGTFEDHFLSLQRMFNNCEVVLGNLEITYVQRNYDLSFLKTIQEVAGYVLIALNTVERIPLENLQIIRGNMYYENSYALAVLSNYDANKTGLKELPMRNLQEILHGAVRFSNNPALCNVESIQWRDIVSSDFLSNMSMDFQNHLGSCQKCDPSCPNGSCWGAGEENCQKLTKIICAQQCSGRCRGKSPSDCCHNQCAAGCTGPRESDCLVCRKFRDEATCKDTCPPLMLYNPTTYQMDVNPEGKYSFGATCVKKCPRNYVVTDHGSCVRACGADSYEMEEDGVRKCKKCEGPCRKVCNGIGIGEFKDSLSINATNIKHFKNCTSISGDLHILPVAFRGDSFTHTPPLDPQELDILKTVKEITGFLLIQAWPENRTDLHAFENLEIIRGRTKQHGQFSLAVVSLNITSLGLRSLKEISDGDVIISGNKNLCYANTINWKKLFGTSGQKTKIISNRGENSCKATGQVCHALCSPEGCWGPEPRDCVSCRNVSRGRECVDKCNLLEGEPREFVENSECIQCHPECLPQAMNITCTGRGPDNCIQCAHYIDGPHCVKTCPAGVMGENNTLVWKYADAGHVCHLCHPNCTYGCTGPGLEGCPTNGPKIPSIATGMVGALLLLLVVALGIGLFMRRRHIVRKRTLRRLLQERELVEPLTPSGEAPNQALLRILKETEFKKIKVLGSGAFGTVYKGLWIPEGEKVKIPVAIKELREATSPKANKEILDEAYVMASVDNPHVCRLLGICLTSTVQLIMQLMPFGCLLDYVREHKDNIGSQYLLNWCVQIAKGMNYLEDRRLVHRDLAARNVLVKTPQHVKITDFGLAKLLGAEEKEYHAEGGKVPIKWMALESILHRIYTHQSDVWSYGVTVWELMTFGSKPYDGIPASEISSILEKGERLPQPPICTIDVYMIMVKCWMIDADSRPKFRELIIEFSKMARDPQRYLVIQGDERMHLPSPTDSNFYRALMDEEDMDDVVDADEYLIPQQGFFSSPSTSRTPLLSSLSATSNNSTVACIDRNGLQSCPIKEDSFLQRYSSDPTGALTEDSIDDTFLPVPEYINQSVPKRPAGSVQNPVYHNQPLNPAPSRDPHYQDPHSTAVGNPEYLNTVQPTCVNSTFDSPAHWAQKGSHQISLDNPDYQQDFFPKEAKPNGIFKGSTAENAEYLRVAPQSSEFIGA

For `CN1CCC(COc2cc3ncnc(Nc4ccc(F)c(Cl)c4F)c3cc2NC(=O)[C@H]2COC(=O)N2)CC1`, the IC50 in series [1] amounted to 5.3 µM; in [2], 13.5 µM.
In the case of `CCOc1cc2ncnc(Nc3ccc(OCc4cccc(F)c4)c(Cl)c3)c2cc1NC(=O)[C@H]1COC(=O)N1`, the IC50 was above 100 µM in series [3]; 0.111 µM in series [4]; 0.00119 µM in series [5]; above 50 µM in series [6]; 0.00549 µM in series [7]; 4.15 µM in [1]. The same molecule displayed an IC50 in [2] of 4.75 µM.
Take `CN1CC[C@H](Oc2cc3ncnc(Nc4ccc(F)c(Cl)c4)c3cc2NC(=O)[C@@H]2COC(=O)N2)C1`: the IC50 in series [1] worked out at 12.6 µM; in [2], 13.6 µM.
The matching figures for `COc1cc2ncnc(Nc3cccc(Br)c3)c2cc1NC(=O)[C@H]1COC(=O)N1`: 14.3 µM and 11.1 µM.
The matching figures for `O=C1N[C@H](C(=O)Nc2cc3c(Nc4ccc(F)c(Cl)c4)ncnc3cc2O[C@H]2CCOC2)CO1`: 22.8 µM and 9.33 µM.
With `CN1CCOC[C@@H]1COc1cc2ncnc(Nc3ccc(F)c(Cl)c3)c2cc1NC(=O)[C@@H]1COC(=O)N1`, the values for the IC50 in series [1] and in [2] were 18.7 µM and 7.4 µM, respectively.
The matching figures for `CN1CCC(COc2cc3ncnc(Nc4ccc(F)c(Cl)c4F)c3cc2NC(=O)[C@@H]2COC(=O)N2)CC1`: 2.43 µM and 21.1 µM.
As for `CCOc1cc2ncnc(Nc3ccc(Oc4ccc(C)nc4)c(Cl)c3)c2cc1NC(=O)[C@@H]1COC(=O)N1`, the figures for the IC50 in series [1] and in series [2] were 11.2 µM and 7.65 µM, respectively.
Take `O=C1N[C@@H](C(=O)Nc2cc3c(Nc4ccc(F)c(Cl)c4)ncnc3cc2O[C@H]2CCOC2)CO1`: the values for the IC50 in [1] and in series [2] were 11 µM and above 50 µM, respectively.
The matching figures for `COc1cc2ncnc(Nc3ccc(F)c(Cl)c3)c2cc1NC(=O)[C@@H]1CCC(=O)N1`: 21.8 µM and above 50 µM.
On to `COc1cc2ncnc(Nc3cccc(C(F)(F)F)c3)c2cc1NC(=O)[C@@H]1COC(=O)N1`, for which the values for the IC50 in series [1] and in series [2] were 13.5 µM and 10.8 µM, respectively.
Consider `COc1cc2ncnc(Nc3cccc(Br)c3)c2cc1NC(=O)[C@@H]1COC(=O)N1`, for which the IC50 in series [3] was above 100 µM; in series [4], 0.126 µM; in series [5], 0.00047 µM; in series [6], above 50 µM; in [7] it was 0.00038 µM; in [1] it was 7.25 µM. In series [2], this molecule had an IC50 of 9.08 µM.
With `COCCOc1cc2ncnc(Nc3ccc(F)c(Cl)c3)c2cc1NC(=O)[C@H]1COC(=O)N1`, the IC50 in series [1] and in series [2] was above 50 µM in each case.
For `COc1cc2ncnc(Nc3ccc(F)c(Cl)c3)c2cc1NC(=O)[C@H]1NC(=O)O[C@@H]1C`, the IC50 in series [3] is above 50 µM; in [4], 0.0402 µM; in series [5], 0.00198 µM; in [6], above 50 µM; in series [7], 0.00035 µM; in series [1], 8.65 µM. Inhibition in [2] was half-maximal at 8.98 µM (IC50).
As to `O=C1N[C@H](C(=O)Nc2cc3c(Nc4ccc(F)c(Cl)c4)ncnc3cc2OCCN2CCCCC2)CO1`, the half-inhibitory concentration (IC50) was above 50 µM in [3]; 0.333 µM in [4]; 0.0255 µM in series [5]; 42.9 µM in series [6]; 0.00779 µM in [7]; 3.5 µM in [1]. In [2], this molecule had an IC50 of 5.85 µM.
Consider `O=C1N[C@H](C(=O)Nc2cc3c(Nc4ccc(F)c(Cl)c4)ncnc3cc2OCCCN2CCOCC2)CO1`, for which the IC50 in series [4] is 0.0587 µM; in series [5], 0.00454 µM; in series [7], 0.00083 µM; in [1], 48.7 µM; in series [2] it was 12.3 µM.
As for `COc1cc2ncnc(Nc3ccc(F)c(Cl)c3)c2cc1NC(=O)[C@@H]1COC(=O)N1`, the 50% inhibitory concentration (IC50) in [3] was above 100 µM; in series [4] it was 0.0263 µM; in series [5], 0.00106 µM; in [6], 14.9 µM; in series [7], 0.00031 µM; in series [1] it was 9.2 µM. The molecule further had an IC50 in series [2] of 6.8 µM. The inhibition entry in series [8] was “inactive”. Besides, the remaining at 24 h, 1 µM in series [9] is 85.8%; in series [11] it was 97.1%; in [12], 89.9%. In addition, the inhibition result in series [10] was “Active”.
For `CCOc1cc2ncnc(Nc3ccc(OCc4ccccn4)c(Cl)c3)c2cc1NC(=O)[C@H]1COC(=O)N1`, the IC50 in series [1] and in series [2] was above 50 µM throughout.
On to `CCOc1cc2ncnc(Nc3ccc4c(cnn4Cc4cccc(F)c4)c3)c2cc1NC(=O)[C@H]1COC(=O)N1`, for which the results for the IC50 in [1] and in [2] were 18.9 µM and above 50 µM, respectively.
The matching figures for `CCOc1cc2ncnc(Nc3ccc(OCc4ccccn4)c(Cl)c3)c2cc1NC(=O)[C@@H]1COC(=O)N1`: above 50 µM and 23.3 µM.
The matching figures for `COCCOc1cc2ncnc(Nc3ccc(F)c(Cl)c3)c2cc1NC(=O)[C@@H]1COC(=O)N1`: 25.9 µM and 22.1 µM.
Take `CCOc1cc2ncnc(Nc3ccc(OCc4cccc(F)c4)c(Cl)c3)c2cc1NC(=O)[C@H]1NC(=O)O[C@@H]1C`: the IC50 in series [3] was found to be 30.8 µM; in [4], 0.295 µM; in [5], 0.00257 µM; in series [6], 32.9 µM; in series [7] it was 0.012 µM; in series [1], 3.36 µM. The same molecule came in with an IC50 in series [2] of 4.28 µM.
For `COc1ccc(Nc2ncnc3cc(OC)c(NC(=O)[C@@H]4COC(=O)N4)cc23)cc1`, the values for the IC50 in series [1] and in [2] were 34.9 µM and 10 µM, respectively.
The matching figures for `O=C1N[C@H](C(=O)Nc2cc3c(Nc4ccc(F)c(Cl)c4)ncnc3cc2OCC(F)(F)F)CO1`: 33.9 µM and above 50 µM.
`CCOc1cc2ncnc(Nc3ccc(OCC4CC4)c(Cl)c3)c2cc1NC(=O)[C@H]1NC(=O)O[C@@H]1C`: the IC50 is 7.35 µM in series [1] and 12.7 µM in [2].
The matching figures for `CCOc1cc2ncnc(Nc3ccc4c(cnn4Cc4cccc(F)c4)c3)c2cc1NC(=O)[C@@H]1COC(=O)N1`: 10.8 µM and 10.5 µM.
The matching figures for `COc1cc2ncnc(Nc3ccc(F)c(Cl)c3)c2cc1NC(=O)[C@H]1COC(=O)N1`: 16.8 µM and 21.2 µM.
Take `CCOc1cc2ncnc(N[C@@H](C)c3ccccc3)c2cc1NC(=O)[C@@H]1COC(=O)N1`: the half-inhibitory concentration (IC50) in series [4] was above 1 µM; in [5], 0.00552 µM; in [7], 0.00071 µM; in series [1], 16.9 µM; in series [2], 15.3 µM.
As for `O=C1N[C@@H](C(=O)Nc2cc3c(Nc4ccc(F)c(Cl)c4)ncnc3cc2OCCCN2CCOCC2)CO1`, the IC50 in [1] was above 50 µM; in [2] it was 37.2 µM.
The matching figures for `CCOc1cc2ncnc(N[C@@H](C)c3ccccc3)c2cc1NC(=O)[C@H]1COC(=O)N1`: 15 µM and 4.95 µM.
In the case of `CCOc1cc2ncnc(Nc3ccc(OCC4CC4)c(Cl)c3)c2cc1NC(=O)[C@@H]1COC(=O)N1`, the IC50 in series [3] is above 100 µM; in series [4] it was 0.0808 µM; in series [5], 0.0378 µM; in series [6], 28.9 µM; in series [7], 0.0521 µM; in series [1] it was 5.05 µM. The IC50 in series [2] stood at 5.08 µM.
With `CCOc1cc2ncnc(Nc3ccc(OCc4cccc(F)c4)c(Cl)c3)c2cc1NC(=O)[C@@H]1COC(=O)N1`, the IC50 in [3] is above 50 µM; in [4], 0.0532 µM; in series [5] it was 0.00134 µM; in series [6], 11.6 µM; in [7], 0.00562 µM; in [1], 3.89 µM. The molecule further showed a half-inhibitory concentration (IC50) in series [2] of 3.87 µM.
